Legend:
[1] = target: T1, Amine oxidase [flavin-containing] A (Homo sapiens, UniProt P21397); experiment: Inhibition of recombinant wild-type MAOA from human liver expressed in Pichia pastoris
T1 sequence (P21397 whole entry): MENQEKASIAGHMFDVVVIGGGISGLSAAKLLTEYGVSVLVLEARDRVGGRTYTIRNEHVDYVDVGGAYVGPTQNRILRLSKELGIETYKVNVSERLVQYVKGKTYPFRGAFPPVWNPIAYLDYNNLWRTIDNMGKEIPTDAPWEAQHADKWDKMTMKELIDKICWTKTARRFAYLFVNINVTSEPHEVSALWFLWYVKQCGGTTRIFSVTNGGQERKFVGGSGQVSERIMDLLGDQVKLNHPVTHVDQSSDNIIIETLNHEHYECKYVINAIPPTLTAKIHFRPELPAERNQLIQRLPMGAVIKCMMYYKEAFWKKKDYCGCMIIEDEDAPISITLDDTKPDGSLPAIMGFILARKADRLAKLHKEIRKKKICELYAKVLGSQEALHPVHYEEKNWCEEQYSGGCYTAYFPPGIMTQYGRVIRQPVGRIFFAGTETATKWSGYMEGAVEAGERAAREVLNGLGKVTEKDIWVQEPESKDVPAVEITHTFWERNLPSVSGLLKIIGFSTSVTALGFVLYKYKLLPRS

[2] = Inhibition of baboon liver MAOB; set-up: species or system Papio hamadryas
Summary of the method: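 Baboon liver mitochondrial fractions as MAO-B source, with MMTP as substrate. IC50 from means ± SEM of duplicate determinations. Reversibility was tested by preincubating inhibitor (40 nM) with the mitochondria for 0, 15, 30 and 60 min.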

[3] = Inhibition of human MAOB […] mutant
[4] = target: T2, Amine oxidase [flavin-containing] B (Homo sapiens, UniProt P27338); experiment: Inhibition of recombinant wild-type MAOB from human liver expressed in Pichia pastoris
T2 sequence (P27338 whole entry): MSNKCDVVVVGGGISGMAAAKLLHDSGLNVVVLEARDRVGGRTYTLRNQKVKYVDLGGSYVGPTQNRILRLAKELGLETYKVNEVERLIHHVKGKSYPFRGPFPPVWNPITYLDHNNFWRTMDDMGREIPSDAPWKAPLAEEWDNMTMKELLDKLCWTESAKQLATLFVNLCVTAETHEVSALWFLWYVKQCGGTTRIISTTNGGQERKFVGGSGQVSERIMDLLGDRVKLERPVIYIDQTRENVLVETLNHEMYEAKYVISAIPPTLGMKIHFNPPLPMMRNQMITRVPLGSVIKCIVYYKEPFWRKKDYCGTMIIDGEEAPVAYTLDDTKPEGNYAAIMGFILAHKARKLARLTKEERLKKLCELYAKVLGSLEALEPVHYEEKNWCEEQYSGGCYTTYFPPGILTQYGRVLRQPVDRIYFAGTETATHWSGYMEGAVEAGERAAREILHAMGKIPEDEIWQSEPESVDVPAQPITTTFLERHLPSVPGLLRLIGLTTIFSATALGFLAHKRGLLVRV

Homo sapiens = species on record: Homo sapiens; experiment: Selectivity ratio of Ki for recombinant wild-type MAOA from human liver to Ki for recombinant wild-type MAOB from human liver
Summary of the method: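 Substrates were p-CF3-benzylamine for MAO-A (243 nm) and benzylamine for MAO-B (250 nm), six concentrations 50–3000 µM, three inhibitor levels. Ki from apparent Km versus inhibitor; selectivity = Ki(MAO-A)/Ki(MAO-B).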

Row | Structure (SMILES) | Ki [1] [µM] | IC50 [2] [µM] | Ki [3] [µM] | Ki [4] [µM] | Ratio Ki (Homo sapiens)
1 | O=C1Nc2ccc(/C=C/c3cccc(F)c3)cc2C1=O | 2.2 |  |  |  | 
2 | O=C1Nc2ccc(/C=C/c3ccccc3)cc2C1=O | 0.78 | 0.0417 | 1.1 | 0.31 | 5
3 | O=C1Nc2ccc(/C=C/c3cccc(Cl)c3)cc2C1=O | 5.6 | 0.0207 | 12.5 | 1.4 | 2.5

Source: ChEMBL document CHEMBL1138612, “Inhibition of monoamine oxidase by (E)-styrylisatin analogues” (Bioorg Med Chem Lett, 2009)
